Data published in ChEMBL document CHEMBL1909617, “Bioactive dammarane-type saponins from Operculina turpethum” (J Nat Prod, 2011).

Assays:
[1] = Cytotoxicity against human embryo L02 cells assessed as cell viability after 48 hrs by MTT assay; format: cell-based; settings: read-out: MTD
How it was run: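 Human embryo liver L-02 cells in RPMI-1640 with 10% heat-inactivated FBS, penicillin, streptomycin and L-glutamine, seeded at 2 × 10^4 cell/mL and grown 24 h at 37 C, 5% CO2. Medium replaced by serial dilutions of compound (from 1 mg/mL DMSO stock), 48 h exposure. MTT added for 4 h, formazan dissolved in DMSO, OD 570 nm. Viability = OD(compound)/OD(control) × 100; maximum nontoxic concentration derived.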

[2] = Cytoprotective activity in human embryo L02 cells assessed as inhibition of D-galactosamine-induced cytotoxicity at 12.5 ug/ml treated for 1 hr prior to D-galactosamine challenge measured after 48 hrs by MTT assay relative to control; format: functional
How it was run: (§1)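 L-02 human embryo liver cells in RPMI-1640 with 10% heat-inactivated FBS, penicillin, streptomycin, L-glutamine; seeded 2 × 10^4 cells/mL, grown 24 h at 37 °C, 5% CO2. Fresh medium with compound (diluted from 1 mg/mL DMSO stock) for 1 h, then 5 mM D-GalN for 48 h. MTT read at 570 nm; inhibition (%) = (OD compound − OD GalN control)/(OD blank − OD control) × 100; n = 3, mean ± SD.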

[3] = Cytoprotective activity in human embryo L02 cells assessed as inhibition of D-galactosamine-induced cytotoxicity at 6.25 ug/ml treated for 1 hr prior to D-galactosamine challenge measured after 48 hrs by MTT assay relative to control; format: functional; how it was run: as §1
[4] = Cytoprotective activity in human embryo L02 cells assessed as inhibition of D-galactosamine-induced cytotoxicity at 3.13 ug/ml treated for 1 hr prior to D-galactosamine challenge measured after 48 hrs by MTT assay relative to control; format: functional; how it was run: as §1
[5] = Cytoprotective activity in human embryo L02 cells assessed as inhibition of D-galactosamine-induced cytotoxicity at 1.56 ug/ml treated for 1 hr prior to D-galactosamine challenge measured after 48 hrs by MTT assay relative to control; format: functional; how it was run: as §1

## CC(C)[C@]1(CO)CC[C@@](C)([C@H]2[C@H](O)C[C@]3(C)[C@@H]2CC[C@@H]2[C@@]4(C)CC[C@H](O[C@@H]5O[C@H](CO)[C@@H](O)[C@H](O)[C@H]5O[C@@H]5O[C@H](CO)[C@@H](O)[C@H](O)[C@H]5O)C(C)(C)[C@@H]4CC[C@]23C)O1 [OPERCULINOSIDE A]
[1]
  MNTC at 48 h: 12.5 µg/mL
[2]
  inhibition at 12.5 µg/mL: 46.7%
[3]
  inhibition at 6.25 µg/mL: -14.7%
[4]
  inhibition at 3.13 µg/mL: -22.8%

## CC(C)[C@]1(CO[C@@H]2O[C@H](CO)[C@@H](O)[C@H](O)[C@H]2O)CC[C@@](C)([C@H]2[C@H](O)C[C@]3(C)[C@@H]2CC[C@@H]2[C@@]4(C)CC[C@H](O[C@@H]5O[C@H](CO)[C@@H](O)[C@H](O)[C@H]5O[C@@H]5O[C@H](CO)[C@@H](O)[C@H](O)[C@H]5O)C(C)(C)[C@@H]4CC[C@]23C)O1 [OPERCULINOSIDE B]
[1]
  MNTC at 48 h: 100 µg/mL
[2]
  inhibition at 12.5 µg/mL: -6.9%
[3]
  inhibition at 6.25 µg/mL: 10.4%
[4]
  inhibition at 3.13 µg/mL: 3.5%

## CC(C)(O)[C@@H]1CC[C@@](C)([C@H]2[C@H](O)C[C@]3(C)[C@@H]2CC[C@@H]2[C@@]4(C)CC[C@H](O[C@@H]5O[C@H](CO)[C@@H](O)[C@H](O)[C@H]5O[C@@H]5O[C@H](CO)[C@@H](O)[C@H](O)[C@H]5O)C(C)(C)[C@@H]4CC[C@]23C)O1 [OPERCULINOSIDE C]
[1]
  MNTC at 48 h: 50 µg/mL
[2]
  inhibition at 12.5 µg/mL: 44.1%
[3]
  inhibition at 6.25 µg/mL: 69.5%
[4]
  inhibition at 3.13 µg/mL: 16.7%

## CC(C)(O[C@@H]1O[C@H](CO)[C@@H](O)[C@H](O)[C@H]1O)[C@@H]1CC[C@@](C)([C@H]2[C@H](O)C[C@]3(C)[C@@H]2CC[C@@H]2[C@@]4(C)CC[C@H](O[C@@H]5O[C@H](CO)[C@@H](O)[C@H](O)[C@H]5O[C@@H]5O[C@H](CO)[C@@H](O)[C@H](O)[C@H]5O)C(C)(C)[C@@H]4CC[C@]23C)O1 [OPERCULINOSIDE D]
[1]
  MNTC at 48 h: 100 µg/mL
[2]
  inhibition at 12.5 µg/mL: 22.2%
[3]
  inhibition at 6.25 µg/mL: 6.3%
[4]
  inhibition at 3.13 µg/mL: 5.5%

## COc1cc(C2Oc3cc([C@H]4Oc5cc(O)cc(O)c5C(=O)[C@@H]4O)ccc3OC2CO)ccc1O (stereo not given in full) [SILIBININ]
[1]
  MNTC at 48 h: 6.25 µg/mL
[3]
  inhibition at 6.25 µg/mL: 28.2%
[4]
  inhibition at 3.13 µg/mL: 33.4%
[5]
  inhibition at 1.56 µg/mL: 10.1%
